Starred links: 1 amine or outer side, 2 acyl side, 3 side chain; linkers in the order of their positions; H or OH if unused. Residues, ends and D or L forms follow the SMILES beside them. *: point of attachment. X2 = O=C(CCCC[C@@H]1SC[C@@H]2NC(=O)N[C@@H]21)NCCCOCCOCCOCCCN*; X35 = O=C(O)[C@@H](CC(=O)*)SCc1ccc(C(F)(F)F)cc1; X62 = Cc1cc(C)c(CS[C@@H](CC(=O)*)C(=O)O)c(C)c1; X63 = O=C(O)[C@@H](CC(=O)*)SCc1ccc(Cl)c(Cl)c1; X28 = O=C(O)[C@@H](CC(=O)*)Sc1ccc(Cl)c(Cl)c1; X72 = O=C(O)[C@@H](CC(=O)*)SCc1cccc2ccccc12; X11 = O=C(O)[C@H](CC(=O)*)SCc1cccc2ccccc12; X18 = O=C(O)[C@@H](CC(=O)*)Sc1c(Cl)cccc1Cl; X43 = O=C(O)[C@H](CC(=O)*)Sc1ccc(Cl)cc1Cl; X50 = O=C(O)[C@H](CC(=O)*)Sc1cc(Cl)ccc1Cl; X14 = O=C(O)[C@H](CC(=O)*)SCc1ccc(Cl)cc1; X22 = COc1ccc(CS[C@H](CC(=O)*)C(=O)O)cc1; X6 = Cc1noc(C)c1CCS[C@@H](CC(=O)*)C(=O)O; X19 = O=C(O)[C@H](CC(=O)*)Sc1ccc(Cl)cc1; X53 = O=C(O)[C@H](CC(=O)*)Sc1ccccc1Cl; X60 = O=C(O)[C@@H](CC(=O)*)SCc1ccccc1; X9 = O=C(O)C(CC(=O)*)Sc1ccc2ccccc2c1; X8 = O=C(O)[C@H](CC(=O)*)Sc1ccccc1; X12 = O=C(O)C(CC(=O)*)SCCc1cnccn1; X5 = O=C(O)C(CC(=O)*)SCCc1ccccn1; Suc = O=C(CCC(=O)[*:2])[*:1]; Bz = O=C(c1ccccc1)*
These molecules were tested against T1, NAD-dependent protein deacylase sirtuin-5, mitochondrial (Homo sapiens, UniProt Q9NXA8) (assay: Inhibition of human recombinant N-terminal Strep2-tagged SIRT5 expressed in Escherichia coli BL21 (DE3) using Abz-GVLK(glutaryl)AY(NO2)GV-NH2 as substrate in presence of NAD+ by fluorescence assay).
T1 sequence (Q9NXA8 whole entry): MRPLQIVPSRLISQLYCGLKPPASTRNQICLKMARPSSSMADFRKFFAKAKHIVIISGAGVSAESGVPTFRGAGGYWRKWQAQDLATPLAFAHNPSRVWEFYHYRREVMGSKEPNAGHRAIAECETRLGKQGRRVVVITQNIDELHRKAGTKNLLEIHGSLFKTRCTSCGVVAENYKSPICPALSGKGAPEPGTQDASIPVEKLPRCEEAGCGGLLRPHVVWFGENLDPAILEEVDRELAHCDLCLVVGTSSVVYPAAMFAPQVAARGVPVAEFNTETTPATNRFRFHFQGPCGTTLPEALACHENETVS

Structure (SMILES) | IC50 [nM] | Ki [nM]
CC(C)C[C@H](NC(=O)[C@@H](NC(=O)CNC(=O)c1ccccc1)C(C)C)C(=O)N[C@@H](CCCCNC(=O)CC(SCCc1cnccn1)C(=O)O)C(=O)N[C@@H](CCC(=O)O)C(=O)N[C@@H](Cc1ccc(O)cc1)C(=O)NCC(=O)N[C@H](C(N)=O)C(C)C (stereo not given in full) (Bz-GVLK(X12)EYGV-NH2) | 22800 | 3.5 to 11
CCCCNC(=O)C[C@H](Sc1ccc2ccccc2c1)C(=O)O | 154000 | 
CC(C)C[C@H](NC(=O)[C@@H](NC(=O)CNC(=O)c1ccccc1)C(C)C)C(=O)N[C@@H](CCCCNC(=O)C[C@@H](SCc1ccc(Cl)c(Cl)c1)C(=O)O)C(=O)N[C@@H](CCC(=O)O)C(=O)N[C@@H](Cc1ccc(O)cc1)C(=O)NCC(=O)N[C@H](C(N)=O)C(C)C (Bz-GVLK(X63)EYGV-NH2) | 780 | 
Cc1noc(C)c1CCS[C@@H](CC(=O)NCCCC[C@H](NC(=O)[C@H](CC(C)C)NC(=O)[C@@H](NC(=O)CNC(=O)c1ccccc1)C(C)C)C(=O)N[C@@H](CCC(=O)O)C(=O)N[C@@H](Cc1ccc(O)cc1)C(=O)NCC(=O)N[C@H](C(N)=O)C(C)C)C(=O)O (Bz-GVLK(X6)EYGV-NH2) | 8750 | 
CC(C)C[C@H](NC(=O)[C@@H](NC(=O)CNC(=O)c1ccccc1)C(C)C)C(=O)N[C@@H](CCCCNC(=O)C[C@H](SCc1ccc(Cl)cc1)C(=O)O)C(=O)N[C@@H](CCC(=O)O)C(=O)N[C@@H](Cc1ccc(O)cc1)C(=O)NCC(=O)N[C@H](C(N)=O)C(C)C (Bz-GVLK(X14)EYGV-NH2) | 893 | 
CC(C)C[C@H](NC(=O)[C@@H](NC(=O)CNC(=O)c1ccccc1)C(C)C)C(=O)N[C@@H](CCCCNC(=O)C[C@@H](Sc1c(Cl)cccc1Cl)C(=O)O)C(=O)N[C@@H](CCC(=O)O)C(=O)N[C@@H](Cc1ccc(O)cc1)C(=O)NCC(=O)N[C@H](C(N)=O)C(C)C (Bz-GVLK(X18)EYGV-NH2) | 12500 | 
CC(C)C[C@H](NC(=O)[C@@H](NC(=O)CNC(=O)c1ccccc1)C(C)C)C(=O)N[C@@H](CCCCNC(=O)C[C@@H](SCc1ccc(C(F)(F)F)cc1)C(=O)O)C(=O)N[C@@H](CCC(=O)O)C(=O)N[C@@H](Cc1ccc(O)cc1)C(=O)NCC(=O)N[C@H](C(N)=O)C(C)C (Bz-GVLK(X35)EYGV-NH2) | 2200 | 
COc1ccc(CS[C@H](CC(=O)NCCCC[C@H](NC(=O)[C@H](CC(C)C)NC(=O)[C@@H](NC(=O)CNC(=O)c2ccccc2)C(C)C)C(=O)N[C@@H](CCC(=O)O)C(=O)N[C@@H](Cc2ccc(O)cc2)C(=O)NCC(=O)N[C@H](C(N)=O)C(C)C)C(=O)O)cc1 (Bz-GVLK(X22)EYGV-NH2) | 1110 | 
Cc1cc(C)c(CS[C@@H](CC(=O)NCCCC[C@H](NC(=O)[C@H](CC(C)C)NC(=O)[C@@H](NC(=O)CNC(=O)c2ccccc2)C(C)C)C(=O)N[C@@H](CCC(=O)O)C(=O)N[C@@H](Cc2ccc(O)cc2)C(=O)NCC(=O)N[C@H](C(N)=O)C(C)C)C(=O)O)c(C)c1 (Bz-GVLK(X62)EYGV-NH2) | 5200 | 
CC(C)C[C@H](NC(=O)[C@@H](NC(=O)CNC(=O)c1ccccc1)C(C)C)C(=O)N[C@@H](CCCCNC(=O)C[C@H](Sc1ccccc1Cl)C(=O)O)C(=O)N[C@@H](CCC(=O)O)C(=O)N[C@@H](Cc1ccc(O)cc1)C(=O)NCC(=O)N[C@H](C(N)=O)C(C)C (Bz-GVLK(X53)EYGV-NH2) | 857 | 
CC(C)C[C@H](NC(=O)[C@@H](NC(=O)CNC(=O)c1ccccc1)C(C)C)C(=O)N[C@@H](CCCCNC(=O)C[C@@H](Sc1ccc(Cl)c(Cl)c1)C(=O)O)C(=O)N[C@@H](CCC(=O)O)C(=O)N[C@@H](Cc1ccc(O)cc1)C(=O)NCC(=O)N[C@H](C(N)=O)C(C)C (Bz-GVLK(X28)EYGV-NH2) | 1610 | 
CC(C)C[C@H](NC(=O)[C@@H](NC(=O)CNC(=O)c1ccccc1)C(C)C)C(=O)N[C@@H](CCCCNC(=O)CC(SCCc1ccccn1)C(=O)O)C(=O)N[C@@H](CCC(=O)O)C(=O)N[C@@H](Cc1ccc(O)cc1)C(=O)NCC(=O)N[C@H](C(N)=O)C(C)C (stereo not given in full) (Bz-GVLK(X5)EYGV-NH2) | 6970 | 

Molecules with a lower IC50, results first:

IC50 [nM] | Ki [nM] | Structure (SMILES)
644 |  | CC(C)C[C@H](NC(=O)[C@@H](NC(=O)CNC(=O)c1ccccc1)C(C)C)C(=O)N[C@@H](CCCCNC(=O)C[C@@H](SCc1ccccc1)C(=O)O)C(=O)N[C@@H](CCC(=O)O)C(=O)N[C@@H](Cc1ccc(O)cc1)C(=O)NCC(=O)N[C@H](C(N)=O)C(C)C (Bz-GVLK(X60)EYGV-NH2)
350 |  | CC(=O)N[C@@H](CC(C)C)C(=O)N[C@@H](CCCCNC(=O)C[C@H](Sc1ccc2ccccc2c1)C(=O)O)C(=O)N[C@@H](C)C(N)=O
295 |  | CC(C)C[C@H](NC(=O)[C@@H](NC(=O)CNC(=O)c1ccccc1)C(C)C)C(=O)N[C@@H](CCCCNC(=O)C[C@H](Sc1cc(Cl)ccc1Cl)C(=O)O)C(=O)N[C@@H](CCC(=O)O)C(=O)N[C@@H](Cc1ccc(O)cc1)C(=O)NCC(=O)N[C@H](C(N)=O)C(C)C (Bz-GVLK(X50)EYGV-NH2)
274 | 135 | CC(C)C[C@H](NC(=O)[C@@H](NC(=O)CNC(=O)c1ccccc1)C(C)C)C(=O)N[C@@H](CCCCNC(=O)C[C@H](Sc1ccccc1)C(=O)O)C(=O)N[C@@H](CCC(=O)O)C(=O)N[C@@H](Cc1ccc(O)cc1)C(=O)NCC(=O)N[C@H](C(N)=O)C(C)C (Bz-GVLK(X8)EYGV-NH2)
207 |  | CC(C)C[C@H](NC(=O)[C@@H](NC(=O)CNC(=O)c1ccccc1)C(C)C)C(=O)N[C@@H](CCCCNC(=O)C[C@@H](SCc1cccc2ccccc12)C(=O)O)C(=O)N[C@@H](CCC(=O)O)C(=O)N[C@@H](Cc1ccc(O)cc1)C(=O)NCC(=O)N[C@H](C(N)=O)C(C)C (Bz-GVLK(X72)EYGV-NH2)
177 |  | CC(C)C[C@H](NC(=O)[C@@H](NC(=O)CNC(=O)c1ccccc1)C(C)C)C(=O)N[C@@H](CCCCNC(=O)C[C@H](Sc1ccc(Cl)cc1Cl)C(=O)O)C(=O)N[C@@H](CCC(=O)O)C(=O)N[C@@H](Cc1ccc(O)cc1)C(=O)NCC(=O)N[C@H](C(N)=O)C(C)C (Bz-GVLK(X43)EYGV-NH2)
102 |  | CC(C)C[C@H](NC(=O)[C@@H](NC(=O)CNC(=O)c1ccccc1)C(C)C)C(=O)N[C@@H](CCCCNC(=O)C[C@H](Sc1ccc(Cl)cc1)C(=O)O)C(=O)N[C@@H](CCC(=O)O)C(=O)N[C@@H](Cc1ccc(O)cc1)C(=O)NCC(=O)N[C@H](C(N)=O)C(C)C (Bz-GVLK(X19)EYGV-NH2)
91.1 |  | CC(C)C[C@H](NC(=O)[C@@H](NC(=O)CNC(=O)CCC(=O)NCCCOCCOCCOCCCNC(=O)CCCC[C@@H]1SC[C@@H]2NC(=O)N[C@@H]21)C(C)C)C(=O)N[C@@H](CCCCNC(=O)CC(Sc1ccc2ccccc2c1)C(=O)O)C(=O)N[C@@H](CCC(=O)O)C(=O)N[C@@H](Cc1ccc(O)cc1)C(=O)NCC(=O)N[C@H](C(N)=O)C(C)C (stereo not given in full) ({X2-Suc}-GVLK(X9)EYGV-NH2)
15.4 | 7 | CC(C)C[C@H](NC(=O)[C@@H](NC(=O)CNC(=O)c1ccccc1)C(C)C)C(=O)N[C@@H](CCCCNC(=O)C[C@H](SCc1cccc2ccccc12)C(=O)O)C(=O)N[C@@H](CCC(=O)O)C(=O)N[C@@H](Cc1ccc(O)cc1)C(=O)NCC(=O)N[C@H](C(N)=O)C(C)C (Bz-GVLK(X11)EYGV-NH2)

Each molecule was assayed against T1, NAD-dependent protein deacylase sirtuin-5, mitochondrial (assay: Competitive inhibition of human recombinant N-terminal Strep2-tagged SIRT5 expressed in Escherichia coli BL21 (DE3) using Abz-GVLK(glutaryl)AY(NO2)GV-NH2 as substrate in presence of NAD+ by fluorescence assay).
Method in brief: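 Continuous trypsin-coupled fluorescence assay at 37°C: 10 nM SIRT5, 500 µM NAD+, 500 nM trypsin, 5% DMSO, 0.025-5 µM substrate, 0.01-20 µM inhibitor. Buffer: 20 mM Tris, 150 mM NaCl, 5 mM MgCl2, pH 7.8. Excitation 320 nm, emission 420 nm. Measured in duplicate; IC50 determined at 0.03 µM substrate by log(inhibitor) vs normalized response fit.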

Ki [nM] | Structure (SMILES)
83.2 | CC(C)C[C@H](NC(=O)[C@@H](NC(=O)CNC(=O)CCC(=O)NCCCOCCOCCOCCCNC(=O)CCCC[C@@H]1SC[C@@H]2NC(=O)N[C@@H]21)C(C)C)C(=O)N[C@@H](CCCCNC(=O)CC(Sc1ccc2ccccc2c1)C(=O)O)C(=O)N[C@@H](CCC(=O)O)C(=O)N[C@@H](Cc1ccc(O)cc1)C(=O)NCC(=O)N[C@H](C(N)=O)C(C)C (stereo not given in full) ({X2-Suc}-GVLK(X9)EYGV-NH2)

Reference: ChEMBL document CHEMBL4033793, “Potent and Selective Inhibitors of Human Sirtuin 5” (J Med Chem, 2018)
